These results are taken from ChEMBL document CHEMBL1124761, “Polyamine analogues with antitumor activity” (J Med Chem, 1990).

SMILES strings stand for the structures. Calls of active or inactive are those of the source. No cut-off for these calls is given here.

For series [1], the system named is L1210. Put plainly: Tested for the T/C (survival time treated/survival time control x 100) after intraperitoneal administration of 50 mg/Kg in 10 E 5 L1210 cells on day 0; not active. The series is classed as functional. Conditions: Mus musculus.
Series [2] deals with L1210. Put plainly: Tested for the T/C (survival time treated /survival time control x 100) after intraperitoneal administration of 5 mg/kg in 10 E 5 L1210 cells on day 0. The series is classed as functional, Mus musculus. The gist of the method:
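Male BDF1 mice, in groups of six, were inoculated ip with 10^5 L1210 cells on day 0. Tetrahydrochloride salts were given at 5 mg/kg every 3 h (×4) on days 3-5. T/C = survival time treated/survival time control × 100.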

Series [3] deals with L1210. Put plainly: Modulation of the antitumor activity against L1210 Leukemia by 25 mg/kg ip days 1-7, 1 dose/day. Type of series: functional, Mus musculus. Particulars: route intraperitoneal.
Series [4] has as its system L1210. Nature of the series: Effect of 25 mg/kg putrescine or spermidine coadministered with 25 mg/kg compound on the tumor cell concentration (L1210) of putrescine. Type of series: functional, Mus musculus. The gist of the method: (§1)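 BDF1 male mice bearing ip L1210 cells. Starting day 4, ip dosing with analogue, alone or with putrescine or spermidine, at the doses indicated. Killed 4 h after the final dose; tumour cells recovered by peritoneal lavage. Drug and polyamines quantified by HPLC, pmol/10^6 cells, mean of three determinations.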

In series [5] the test system is L1210. Put plainly: Effect of 25 mg/kg putrescine or spermidine coadministered with 25 mg/kg compound on the tumor cell concentration (L1210) of spermidine. Type of series: functional, Mus musculus. Put shortly:
as §1

Series [6] relates to L1210. Nature of the series: Modulation of the antitumor activity against L1210 Leukemia at 25 mg/kg along with 25 mg/kg putrescine days 1-7, 1 dose / day. Type of series: functional, Mus musculus.
Series [7] concerns L1210. Put plainly: Effect of 25 mg/kg putrescine or spermidine coadministered with 25 mg/kg compound on the tumor cell concentration (L1210) of spermine. The series is classed as functional, Mus musculus. Put shortly:
as §1

Series [8] deals with L1210. Nature of the series: Effect of 25 mg/kg putrescine or spermidine coadministered with 25 mg/kg compound on the tumor cell concentration (L1210) of compound. The series is classed as functional, Mus musculus. Put shortly:
as §1

The subject of series [9] is L1210. Put plainly: Modulation of the antitumor activity against L1210 Leukemia at 25 mg/kg along with 25 mg/kg spermidine days 1-7, 1 dose / day. The series is classed as functional, Mus musculus.
Series [10] relates to L1210. Put plainly: Effect of 25 mg/kg putrescine coadministered with 25 mg/kg compound on the tumor cell concentration (L1210) of putrescine. The series is classed as functional, Mus musculus. The gist of the method: as §1
The subject of series [11] is L1210. Put plainly: Effect of 25 mg/kg putrescine coadministered with 25 mg/kg compound on the tumor cell concentration (L1210) of spermidine. Type of series: functional, Mus musculus. Put shortly:
as §1

The test system of series [12] is L1210. Nature of the series: Effect of 25 mg/kg putrescine coadministered with 25 mg/kg compound on the tumor cell concentration (L1210) of compound. Type of series: functional, Mus musculus. Put shortly: as §1
Series [13] relates to L1210. Nature of the series: Effect of 25 mg/kg putrescine coadministered with 25 mg/kg compound on the tumor cell concentration (L1210) of spermine. Type of series: functional, Mus musculus. Put shortly: as §1
Series [14] in a line: Tested for in vitro half life period against polyamine oxidase after intraperitoneal administration. The series is classed as ADME. Particulars: ip.
Series [15] deals with L1210. Put plainly: (§2) Antitumor activity against L1210 leukemia in BDF1 male mice at the dose of 5 mg/kg when given with 5.0 mg/kg of diallenylputrescine. The series is classed as functional, Mus musculus. The gist of the method:
(§3)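 BDF1 male mice were inoculated ip with 10^5 L1210 cells on day 0. Agents were given ip once daily on days 1-9, alone or with diallenylputrescine at 2.5 or 5.0 mg/kg. Mean survival time was reported ± SD (n=5). %T/C = treated survival/control survival × 100.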

Series [16] relates to L1210. Put plainly: (§4) Antitumor activity against L1210 leukemia in BDF1 male mice at the dose of 5 mg/kg. Type of series: functional, Mus musculus. The gist of the method: (§5)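 L1210 leukemia, 10^5 cells inoculated ip into BDF1 male mice on day 0. Analogue given ip once daily on days 1-9; where stated, diallenylputrescine (PAO inhibitor) was co-given at 2.5 or 5.0 mg/kg. Mean survival time ± SD (n=5). %T/C = treated survival time/control survival time × 100.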

Series [17] concerns L1210. Nature of the series: (§6) Antitumor activity against L1210 leukemia in BDF1 male mice at the dose of 10 mg/kg. The series is classed as functional, Mus musculus. Put shortly:
as §5

In series [18] the test system is L1210. The description is as §6. Type of series: functional, Mus musculus. Put shortly: as §3
This is another data set of the same source.

The test system of series [19] is L1210. Nature of the series: (§7) Antitumor activity against L1210 leukemia in BDF1 male mice at the dose of 10 mg/kg when given with 5.0 mg/kg of diallenylputrescine. Type of series: functional, Mus musculus. Put shortly:
as §5

Series [20] has as its system L1210. The description is as §2. Type of series: functional, Mus musculus. Put shortly: as §5
This is another data set of the same source.

For series [21], the system named is L1210. The description is as §7. The series is classed as functional, Mus musculus. Put shortly: as §3
This is another data set of the same source.

Series [22] concerns L1210. Described as §4. Type of series: functional, Mus musculus. Also on record: unit not given here. Put shortly:
as §3

The test system of series [23] is L1210. Nature of the series: Tested for the T/C (survival time treated /survival time control x 100) after intraperitoneal administration of 25 mg/kg in 10 E 5 L1210 cells on day 0. The series is classed as functional, Mus musculus.
For series [24], the system named is L1210. Put plainly: Effect of 25 mg/kg spermidine coadministered with 25 mg/kg compound on the tumor cell concentration (L1210) of compound. Type of series: functional, Mus musculus. Put shortly: as §1
For series [25], the system named is L1210. Put plainly: Effect of 25 mg/kg spermidine coadministered with 25 mg/kg compound on the tumor cell concentration (L1210) of spermidine. The series is classed as functional, Mus musculus. Put shortly: as §1
The subject of series [26] is L1210. Put plainly: Effect of 25 mg/kg spermidine coadministered with 25 mg/kg compound on the tumor cell concentration (L1210) of putrescine. The series is classed as functional, Mus musculus. Put shortly: as §1
Series [27] deals with L1210. Nature of the series: Effect of 25 mg/kg spermidine coadministered with 25 mg/kg compound on the tumor cell concentration (L1210) of spermine. Type of series: functional, Mus musculus. Put shortly: as §1
The target of series [28] is Peroxisomal N(1)-acetyl-spermine/spermidine oxidase (Mus musculus) (UniProt Q8C0L6). Put plainly: Tested for the in vivo inhibitory activity against polyamine oxidase in mice at a dose of 1 mg/kg. Type of series: functional, organism-based. Details: dose 1 mg/kg. The gist of the method: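 Mice received drug ip 24 h before sacrifice. Liver homogenised and polyamine oxidase activity assayed. Protein by Bradford method with BSA standard.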
Chain of Peroxisomal N(1)-acetyl-spermine/spermidine oxidase (Mus musculus) (Q8C0L6 whole entry): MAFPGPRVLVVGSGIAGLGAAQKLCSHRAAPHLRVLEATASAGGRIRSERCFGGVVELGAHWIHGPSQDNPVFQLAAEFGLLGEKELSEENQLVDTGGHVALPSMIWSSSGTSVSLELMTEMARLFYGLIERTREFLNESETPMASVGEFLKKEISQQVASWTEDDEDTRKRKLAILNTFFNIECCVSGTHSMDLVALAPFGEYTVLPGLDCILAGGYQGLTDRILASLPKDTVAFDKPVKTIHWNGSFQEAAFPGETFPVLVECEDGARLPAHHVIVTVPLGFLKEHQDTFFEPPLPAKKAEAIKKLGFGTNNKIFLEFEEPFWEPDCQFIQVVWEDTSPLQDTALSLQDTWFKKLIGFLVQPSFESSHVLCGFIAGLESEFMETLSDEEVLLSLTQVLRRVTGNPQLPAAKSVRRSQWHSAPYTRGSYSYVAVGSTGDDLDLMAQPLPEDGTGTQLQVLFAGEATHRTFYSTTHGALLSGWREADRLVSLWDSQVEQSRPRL

Series [29] has as its system L1210. Put plainly: (§8) Antitumor activity against L1210 leukemia in BDF1 male mice at the dose of 5 mg/kg when given with 2.5 mg/kg of diallenylputrescine. Type of series: functional, Mus musculus. Put shortly: as §3
Series [30] deals with L1210. The description is as §8. Type of series: functional, Mus musculus. Put shortly:
as §5
This is another data set of the same source.

Usually T/C stands for the ratio of treated to control. In the case of `CC(CCN)NCCCCCCCCNC(C)CCN` (centres undefined), the T/C entry in series [1] was “inactive”.
The compound `Cl.Cl.Cl.Cl.NCCCNCCCCCCCCNCCCN` returned a T/C in series [2] of 350%. The Mean survival time was 16.2 days in [3], 15 days in series [6] and 8.3 days in series [9]. The Effect was 37.4 pM (10e6*cells)-1 in series [4], 1711 pM (10e6*cells)-1 in series [5], 1110 pM (10e6*cells)-1 in [7] and 580 pM (10e6*cells)-1 in series [8].
On to `NCCCCN.NCCCNCCCCCCCCNCCCN`, for which the Effect in series [10] is recorded as 120 pM (10e6*cells)-1; in [11] it was 1060 pM (10e6*cells)-1; in series [12], 520 pM (10e6*cells)-1; in series [13], 799 pM (10e6*cells)-1.
Take `NCCCCCCCCNCCCN`: the T/C result in series [1] was “inactive”.
On to `C=C=CCNCCCCNCC=C=C`, for which the T50 in series [14] was found to be 1 min.
Regarding `NCCCCSCCCN`, in [1], the T/C entry was “inactive”.
On to `c1ccc(CNCCCNCCCCCCCCNCCCNCc2ccccc2)cc1`, for which the T/C entry in series [1] is “inactive”.
Consider `CNCCCNCCCCCCCCNCCCNC.Cl.Cl.Cl.Cl`, for which the Mean survival time in series [15] worked out at 12.6; in series [18] it was 13.8; in series [21], 25.4; in series [22], 11.4. Besides, the T/C in series [2] is recorded as 206%; in [16], 142%; in series [17], 172%; in series [19], 317%; in series [20], 157%.
Regarding `NCCCNCCCN` [NORSPERMIDINE], the T/C in series [23] was 179%.
On to `NCCCCNCCCN.NCCCNCCCCCCCCNCCCN`, for which the Effect in series [24] is given as 114 pM (10e6*cells)-1; in series [25] it was 2174 pM (10e6*cells)-1; in series [26], 51.7 pM (10e6*cells)-1; in series [27] it was 817 pM (10e6*cells)-1.
`NCCCCCCCCN`: the T/C result in series [1] was “inactive”.
On to `CNCCCNCCCNC`, for which, in series [1], the T/C entry is “inactive”.
Turning to `CNCCCCCCCCNC`, the T/C entry in series [1] is “inactive”.
For the compound `NCCCOCCCN`, in series [1], the T/C result is “inactive”.
Same read-out and setting: then `NCCCS(=O)(=O)CCCN`, with “inactive”.
Take `C=C=CCNCCCNCCCCCCCCNCCCNCC=C=C.Cl.Cl.Cl.Cl`: the PAO activity in series [28] was determined as 4.1 pM/min. In series [1], the T/C result was “inactive”. This compound also yielded a T50 in series [14] of 2 min.
With `NCCCSCCCN`, the T/C result in [1] is “inactive”.
Turning to `CC(N)CCNCCCCCCCCNCCC(C)N.Cl.Cl.Cl.Cl` (centres undefined), the Mean survival time in series [29] turned out to be 25.6; in [22], 13.3. Moreover, the T/C in [2] worked out at 206%; in series [16] it was 195%; in series [30], 376%.
For the compound `CCCNCCCNCCCCCCCCNCCCNCCC`, the T/C result in series [1] was “inactive”.
Still for that read-out and setting: then `CN(CCCN)CCCN`, with “inactive”; and `CN(CCCN)CCCCCCCCN(C)CCCN`, with “inactive”.
As to `C=C=CCNCCCNCCCNCC=C=C`, the PAO activity (pM min-1 mg-1) in series [28] amounted to 1. Besides, the T/C entry in series [1] was “inactive”. This compound registered a T50 in series [14] of 4 min.
In the case of `CCCCNCCCNCCCCCCCCNCCCNCCCC`, the T/C result in [1] was “inactive”.
On to `CN(C)CCCNCCCCCCCCNCCCN(C)C`, for which, in series [1], the T/C result was “inactive”.
For `CCNCCCNCCCCCCCCNCCCNCC.Cl.Cl.Cl.Cl`, the Mean survival time in series [15] turned out to be 11.4; in series [18], 9; in series [21], 23; in series [22], 9.8. The T/C is reported as 135% in series [2]; 122% in series [16]; 112% in [17]; 287% in series [19]; 142% in series [20].
`CN(C)CCCNCCCN(C)C`: the T/C entry in series [1] was “inactive”.
Turning to `CCNCCCNCCCCCCCCNCCCN.Cl.Cl.Cl.Cl`, the Mean survival time turned out to be 8.4 in series [15], 9 in series [18], 12.4 in series [21] and 7.6 in [22]. Moreover, the T/C in series [2] is 145%; in series [16], 100%; in series [17], 112%; in series [19], 155%; in series [20], 105%.
Take `NCCCCCCCN`: the T/C result in [1] is “inactive”.
Still for that read-out and setting: then `NCCCNCCCOCCCNCCCN`, with “inactive”.
